For five compounds, IC50 results are on record in ChEMBL document CHEMBL1137876, “Synthesis and biological evaluation of novel cytotoxic phospholipids for prostate cancer” (Bioorg Med Chem Lett, 2004).

Some results are limits rather than exact numbers.

One assay deals with CHO. Description: Concentration required to inhibit tumor growth in CHO cells. As to conditions: Cricetulus griseus; call rule not given here. The class given is functional, cell-based. In short, it runs like this:
(§1)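 SRB assay. Cells were exposed to compound at 0–100 µM for 96 h, then fixed with 10% trichloroacetic acid, washed five times with water, air dried overnight and stained with SRB. Protein-bound dye was read at 540 nm.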

Assay [1] relates to DU-145. As to the kind of experiment: Concentration required to inhibit proliferation of DU-145 prostate cancer cell lines. It counts as functional, cell-based. To be noted: Homo sapiens. Summed up:
as §1

The nature of assay [2]: Concentration required to inhibit tumor growth in RH7777 cells. The class given is functional, cell-based. In short, it runs like this: as §1
Assay [3] concerns PC-3. Description: Concentration required to inhibit proliferation of PC-3 prostate cancer cell lines. To be noted: Homo sapiens. The class given is functional, cell-based. In short, it runs like this:
as §1

Assay [4] has as its system LNCaP. Description: Concentration required to inhibit proliferation of LNCaP prostate cancer cell lines. As to conditions: Homo sapiens. The class given is functional, cell-based. Summed up:
as §1

Assay [5] can be described thus: Concentration required to inhibit proliferation of PPC-1 prostate cancer cell lines. The class given is functional, cell-based. As to conditions: Homo sapiens. Summed up:
as §1

Assay [6] is described as follows: Concentration required to inhibit proliferation of TSU prostate cancer cell lines. The class given is functional, cell-based. To be noted: Homo sapiens. In short, it runs like this: as §1
Assay [7] relates to LNCaP. Description: Concentration required to inhibit proliferation of LNCaP prostate cancer cell lines; NA denotes not active. It counts as functional, cell-based, Homo sapiens. In short, it runs like this: as §1
For assay [8], the system named is DU-145. As to the kind of experiment: Concentration required to inhibit proliferation of DU-145 prostate cancer cell lines; NA denotes not active. It counts as functional, cell-based, Homo sapiens. Summed up: as §1
Assay [9] in a line: Concentration required to inhibit proliferation of TSU prostate cancer cell lines; NA denotes not active. It counts as functional, cell-based, Homo sapiens. In short, it runs like this: as §1
The subject of assay [10] is PC-3. As to the kind of experiment: Concentration required to inhibit proliferation of PC-3 prostate cancer cell lines; NA denotes not active. It counts as functional, cell-based, Homo sapiens. In short, it runs like this: as §1

As a reminder, the IC50 is the concentration at which inhibition is half-maximal. A high value points to lower potency. Regarding `CCCCCCCC/C=C/CCCCCCCCNC(=O)[C@@H](N)CO`, the IC50 was 5.2 µM in the assay on CHO; 6.9 µM with DU-145 [1]; 6.8 µM in assay [2]; 5.9 µM with PC-3 [3]; 6.6 µM with LNCaP [4]; 5.1 µM in [5]. For the same compound, inhibition in [6] was half-maximal at 5.5 µM (IC50).
For the compound `CCCCCCCC/C=C/CCCCCCCCC(=O)NCCOP(=O)(O)O`, the IC50 was above 50 µM in the assay on CHO; above 50 µM in the assay on DU-145 [1]; above 50 µM in assay [2]; “Not Active” with LNCaP [7]; above 50 µM in the assay with PC-3 [3]; 50 µM in assay [5]. The compound further returned an IC50 in [6] above 50 µM.
Turning to `CCCCCCCC/C=C/CCCCCCCCC(=O)NCCO`, the IC50 in the assay with CHO was above 20 µM; with DU-145 [8], “Not Active”; in [9] it was “Not Active”; in assay [2] it was above 20 µM; with PC-3 [10] it was “Not Active”; in the assay on LNCaP [7] it was “Not Active”. This compound also gave an IC50 in [5] above 20 µM.
Regarding `CCCCCCCCNC(=O)[C@H](CO)NC(=O)CCCCCCC`, the IC50 in the assay with CHO was above 100 µM; with DU-145 [1], above 100 µM; in the assay with PC-3 [3], 81.5 µM; in the assay with LNCaP [4], above 100 µM; in assay [5], 81.2 µM; in [6], 93.8 µM.
With `O=c1[nH]cc(F)c(=O)[nH]1` [FLUOROURACIL], the IC50 with LNCaP [4] amounted to 4.9 µM.
